A selection: hits, their analogues and other compounds. The true share with any hit is near 5.8%.
Pf Dd2 growth: inhibitors of Plasmodium falciparum Dd2 growth; P. falciparum Dd2 growth, SYBR Green, 72 h; active compounds read low; activity change, % at 10 µM; 94,000 compounds, 2.3% hits; in the data active = activity change below about -80%; inconclusive = no clear call, values can overlap the other calls
GASC1 inh: inhibitors of human demethylase GASC-1 KDM4C; GST-KDM4C 2-372, H3K9me3 peptide, LANCE TR-FRET; inhibition, % at 12.5 µM; 96,000 compounds, 0.15% hits; Q9H3R0;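 active = mean replicate inhibition above about 25%, with at least 55% of replicates also reaching it, limit read from the data, passing the limit was not always enough; inconclusive = only one of those two conditions met; inactive = neither condition met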
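Test system – GST-tagged GASC-1 (JMJD2C) catalytic fragment, aa 2-372 · Medium – HEPES buffer, pH 7.5, plus ascorbate · Reagent – H3K9me3 peptide with Fe(II)/2OG · Compound – one test concentration per compound · Timing – 30 min reaction, 60 min detection, RT · Technique – TR-FRET with Eu antibody and ULight streptavidin, EDTA stop · Read-out basis – inhibition from TR-FRET ratio decrease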
T cruzi growth-1: T. cruzi proliferation inhibition; 77,000 compounds, 5.9% hits; inhibition, % at 8.34 µM; AID 624255; T. cruzi beta-gal in NIH3T3, GalScreen luminescence, 90 h;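 active = mean inhibition above about 93%, with at least 55% of replicates each passing it, limit read from the data, passing the limit was not always enough; inconclusive = only one of those two conditions holds; inactive = neither condition holds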
IDH1 R132H inh: inhibitors of human IDH1 R132H; O75874; IDH1 R132H reductase, diaphorase/resazurin fluorescence, 60 min; inhibition, % at 10 µM; 70,000 compounds, 0.18% hits; AID 624101; in the data active = inhibition above about 34%; inconclusive = no clear call, values can overlap the other calls; inactive = below about 11%
Target sequence (O75874 whole entry R132H): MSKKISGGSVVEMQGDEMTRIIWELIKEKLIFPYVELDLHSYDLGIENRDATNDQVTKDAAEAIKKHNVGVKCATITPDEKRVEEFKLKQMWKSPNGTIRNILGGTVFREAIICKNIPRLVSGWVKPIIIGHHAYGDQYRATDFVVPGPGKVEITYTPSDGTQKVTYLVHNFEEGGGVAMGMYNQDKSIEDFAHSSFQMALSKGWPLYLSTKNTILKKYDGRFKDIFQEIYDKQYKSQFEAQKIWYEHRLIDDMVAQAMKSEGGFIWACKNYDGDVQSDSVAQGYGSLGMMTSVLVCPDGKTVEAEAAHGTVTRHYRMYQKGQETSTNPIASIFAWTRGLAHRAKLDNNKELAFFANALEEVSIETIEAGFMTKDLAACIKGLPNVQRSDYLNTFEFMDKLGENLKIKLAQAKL
T cruzi growth-2: Trypanosoma cruzi proliferation inhibition. shares compounds with T cruzi growth-1. T. cruzi beta-gal in NIH3T3, GalScreen luminescence, 90 h. inhibition, % at 8.35 µM. 5,600 compounds, 72% hits. AID 651739;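 active = mean replicate inhibition above about 95% and at least 55% of replicates individually reaching it, limit read from the data; inconclusive = only one of the two criteria is met; inactive = neither criterion is met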
T cruzi growth-3: blocks T. cruzi growth in NIH3T3 host cells. shares compounds with T cruzi growth-1. T. cruzi beta-gal in NIH3T3, GalScreen luminescence, 90 h. inhibition, % at 2.09 µM. 5,600 compounds, 21% hits. AID 651740;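 active = mean inhibition above about 95%, with at least 55% of replicates also reaching it, limit read from the data; inconclusive = meets just one of the two conditions; inactive = meets neither condition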
3T3 cytotox: NIH/3T3 (mouse) viability loss | shares compounds with T cruzi growth-1 | NIH/3T3 viability, CellTiter-Glo ATP luminescence, 90 h | cytotoxicity (signal decrease), % at 8.35 µM | 5,600 compounds, 14% hits | AID 651742;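 active = mean signal decrease across replicates above about 35% based on untreated-well scatter, with enough replicates individually passing, limit read from the data; inconclusive = no rule stated though some were filed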
3T3 cytotox 2: NIH/3T3 (mouse) viability loss | shares compounds with T cruzi growth-1 | NIH/3T3 viability, CellTiter-Glo ATP luminescence, 90 h | inhibition, % at 24.9 µM | 5,600 compounds, 56% hits | AID 651744;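 active = mean loss of cell viability signal at or above a set limit, and enough replicates individually reaching it; inconclusive = meets only the mean limit or only the replicate share; inactive = meets neither condition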
A number is an active result.

Screening COc1ccccc1C#Cc1ccc([C@H]2[C@H]3CN(C(=O)C4CCCC4)CCCCN3[C@H]2CO)cc1 returned Pf Dd2 growth inactive, T cruzi growth-1 114, T cruzi growth-2 inactive, T cruzi growth-3 inactive, 3T3 cytotox inactive and 3T3 cytotox 2 54.
Screening Cc1ccc(NC(=O)C(C)n2cc([N+](=O)[O-])cn2)cc1C (stereo unspecified) returned IDH1 R132H inh inactive.
For C[C@H]1CN([C@@H](C)CO)S(=O)(=O)c2ccc(C#Cc3ccccc3)cc2O[C@H]1CN(C)CC1CC1 the results were Pf Dd2 growth -82.8, GASC1 inh inactive, T cruzi growth-1 117.1, IDH1 R132H inh inactive, T cruzi growth-2 102.8, T cruzi growth-3 inactive, 3T3 cytotox inactive and 3T3 cytotox 2 105.4.
`CCOc1cc(S(=O)(=O)NCc2ccco2)ccc1Cl` gave IDH1 R132H inh inactive.
For Cc1nc(SCC(=O)Nc2sc3c(c2C#N)CCCC3)nc2c1CCCC2 the results were IDH1 R132H inh inactive.
`C/C=C/c1ccc([C@@H]2[C@H](CO)N(Cc3ccccn3)[C@H]2CNC(C)=O)cc1` gave Pf Dd2 growth inactive, GASC1 inh inactive, T cruzi growth-1 97.7, T cruzi growth-2 inactive, T cruzi growth-3 inactive, 3T3 cytotox inactive and 3T3 cytotox 2 inactive.
`C[C@@H]1CN([C@H](C)CO)C(=O)c2cccc(NC(=O)C3CCOCC3)c2O[C@H]1CN(C)C(=O)Nc1cccc2ccccc12` gave Pf Dd2 growth inactive, GASC1 inh inactive, T cruzi growth-1 102.9, T cruzi growth-2 inactive, T cruzi growth-3 inactive, 3T3 cytotox inactive and 3T3 cytotox 2 inconclusive.
For Cc1noc(C)c1NC(=O)Nc1ccc2c(c1)C(=O)N([C@@H](C)CO)C[C@H](C)[C@@H](CN(C)S(=O)(=O)c1ccc(Cl)cc1)OCCCC[C@@H](C)O2 the results were Pf Dd2 growth inactive, GASC1 inh inactive, T cruzi growth-1 98.8, T cruzi growth-2 inactive, T cruzi growth-3 inactive, 3T3 cytotox inactive and 3T3 cytotox 2 inactive.
`C[C@H](CO)N1C[C@H](C)[C@@H](CN(C)C(=O)CCCN(C)C)OCCCC[C@H](C)Oc2ccc(NC(=O)Nc3cccc4ccccc34)cc2C1=O` gave Pf Dd2 growth inactive, GASC1 inh inactive, T cruzi growth-1 inactive and IDH1 R132H inh inactive.
Screening C[C@@H]1CN([C@@H](C)CO)C(=O)c2cc(C#Cc3ccccc3)cnc2O[C@@H]1CN(C)S(=O)(=O)c1ccccc1F returned Pf Dd2 growth inactive and T cruzi growth-1 inactive.
For N#Cc1cccc(-c2ccc3c(c2)[C@@H]2[C@@H](CCN2S(=O)(=O)c2ccccc2F)[C@H](CO)N3)c1 the results were Pf Dd2 growth inactive, GASC1 inh inactive, T cruzi growth-1 108, T cruzi growth-2 106, T cruzi growth-3 inactive, 3T3 cytotox 46 and 3T3 cytotox 2 92.
`Cc1ccc(S(=O)(=O)Nc2ccc3c(c2)C(=O)N([C@@H](C)CO)C[C@H](C)[C@H](CN(C)S(=O)(=O)c2ccc(C)cc2)OCCCC[C@H](C)O3)cc1` gave Pf Dd2 growth inactive, GASC1 inh inactive, T cruzi growth-1 104, T cruzi growth-2 105, T cruzi growth-3 inactive, 3T3 cytotox inactive and 3T3 cytotox 2 inactive.
NC(=O)CSc1nnc(Cc2ccccc2)n1-c1ccccc1 was read as IDH1 R132H inh inactive.
`Cc1ccc(NC(=O)C(C)Oc2ccc(Br)cc2)c([N+](=O)[O-])c1` (stereo unspecified) gave IDH1 R132H inh inactive.
O=C(CC1(O)C(=O)N(Cc2cccc3ccccc23)c2ccccc21)c1ccccn1 (stereo unspecified) was read as IDH1 R132H inh inactive.
`COc1ccccc1-c1ccc([C@H]2[C@H](CO)N3CCCCN(C(=O)c4cccnc4)C[C@@H]23)cc1` gave Pf Dd2 growth inactive, GASC1 inh inactive, T cruzi growth-1 97.5, T cruzi growth-2 inconclusive, T cruzi growth-3 inactive, 3T3 cytotox inconclusive and 3T3 cytotox 2 39.4.
`CCCN(C)C[C@H]1OCCCC[C@@H](C)Oc2ccc(NC(=O)C3CCCCC3)cc2C(=O)N([C@@H](C)CO)C[C@H]1C` gave Pf Dd2 growth -81, GASC1 inh inactive, T cruzi growth-1 102, T cruzi growth-2 104, T cruzi growth-3 inactive, 3T3 cytotox inactive and 3T3 cytotox 2 inactive.
For CCCC#Cc1ccc2c(c1)O[C@@H](CN(C)Cc1cccnc1)[C@@H](C)CN([C@H](C)CO)S2(=O)=O the results were Pf Dd2 growth inactive, GASC1 inh inactive, T cruzi growth-1 109, IDH1 R132H inh inactive, T cruzi growth-2 101, T cruzi growth-3 96, 3T3 cytotox inconclusive and 3T3 cytotox 2 29.
c1ccc(C(O[C@@H]2CCCN(CCc3ccc4c(c3)OCO4)C2)c2ccccc2)cc1 was read as IDH1 R132H inh inactive.
`COCC#Cc1ccc([C@@H]2[C@H](CO)N3CCCCN(S(=O)(=O)c4ccccc4C)C[C@@H]23)cc1` gave Pf Dd2 growth inactive, GASC1 inh inactive and T cruzi growth-1 inactive.
For C[C@@H]1CN([C@@H](C)CO)C(=O)c2cc(NC(=O)Nc3cccc4ccccc34)ccc2O[C@@H](C)CCCCO[C@H]1CN(C)Cc1ccc(Cl)c(Cl)c1 the results were Pf Dd2 growth inactive, GASC1 inh inactive, T cruzi growth-1 122, IDH1 R132H inh inactive, T cruzi growth-2 107, T cruzi growth-3 106, 3T3 cytotox inactive and 3T3 cytotox 2 inactive.
For COc1ccc(S(=O)(=O)N(C)C[C@@H]2OCCCC[C@@H](C)Oc3ccc(NC(=O)Cc4ccccc4)cc3C(=O)N([C@@H](C)CO)C[C@H]2C)cc1 the results were Pf Dd2 growth inactive, GASC1 inh inactive, T cruzi growth-1 inactive and IDH1 R132H inh inactive.
`COc1cccc(-c2ccc3c(c2)[C@@H]2[C@@H](CCN2C(=O)C2CC2)[C@@H](CO)N3)c1` gave Pf Dd2 growth inactive and GASC1 inh inactive.
For N#Cc1cccc(-c2ccc3c(c2)[C@H]2[C@H](CCN2S(=O)(=O)c2cccc(F)c2)[C@H](CO)N3)c1 the results were Pf Dd2 growth inactive, GASC1 inh inactive, T cruzi growth-1 103, T cruzi growth-2 99, T cruzi growth-3 inactive, 3T3 cytotox inactive and 3T3 cytotox 2 inconclusive.
COc1ccc(C)cc1S(=O)(=O)NCc1ccncc1 was read as IDH1 R132H inh inactive.
Screening O=C(C[C@@H]1CC[C@H]2[C@@H](COC[C@@H](O)CN2C(=O)Nc2ccc(Cl)cc2)O1)NCCc1ccncc1 returned Pf Dd2 growth inactive, GASC1 inh inactive and T cruzi growth-1 inactive.
`O=C(c1cccc(F)c1)N1CC[C@H]2[C@H](CO)Nc3ccc(-c4cccc(F)c4)cc3[C@H]21` gave Pf Dd2 growth inactive, GASC1 inh inactive and T cruzi growth-1 inactive.

Screening results (PubChem BioAssay)
